According to ChEMBL document CHEMBL3425433, “Discovery of bicyclic pyrazoles as class III histone deacetylase SIRT1 and SIRT2 inhibitors” (Bioorg Med Chem Lett, 2015):
The source made the active and inactive calls. The calls are words filed in the database; no cut-off is given here.

Columns and labels:
Histone deacetylase 1 = Histone deacetylase 1 (Homo sapiens, UniProt Q13547); assay: Inhibition of HDAC1 (unknown origin)
[1] = target: Histone deacetylase 4 (Homo sapiens) (UniProt P56524); assay: Inhibition of HDAC4 (unknown origin)
Chain of Histone deacetylase 4 (Homo sapiens) (P56524 whole entry): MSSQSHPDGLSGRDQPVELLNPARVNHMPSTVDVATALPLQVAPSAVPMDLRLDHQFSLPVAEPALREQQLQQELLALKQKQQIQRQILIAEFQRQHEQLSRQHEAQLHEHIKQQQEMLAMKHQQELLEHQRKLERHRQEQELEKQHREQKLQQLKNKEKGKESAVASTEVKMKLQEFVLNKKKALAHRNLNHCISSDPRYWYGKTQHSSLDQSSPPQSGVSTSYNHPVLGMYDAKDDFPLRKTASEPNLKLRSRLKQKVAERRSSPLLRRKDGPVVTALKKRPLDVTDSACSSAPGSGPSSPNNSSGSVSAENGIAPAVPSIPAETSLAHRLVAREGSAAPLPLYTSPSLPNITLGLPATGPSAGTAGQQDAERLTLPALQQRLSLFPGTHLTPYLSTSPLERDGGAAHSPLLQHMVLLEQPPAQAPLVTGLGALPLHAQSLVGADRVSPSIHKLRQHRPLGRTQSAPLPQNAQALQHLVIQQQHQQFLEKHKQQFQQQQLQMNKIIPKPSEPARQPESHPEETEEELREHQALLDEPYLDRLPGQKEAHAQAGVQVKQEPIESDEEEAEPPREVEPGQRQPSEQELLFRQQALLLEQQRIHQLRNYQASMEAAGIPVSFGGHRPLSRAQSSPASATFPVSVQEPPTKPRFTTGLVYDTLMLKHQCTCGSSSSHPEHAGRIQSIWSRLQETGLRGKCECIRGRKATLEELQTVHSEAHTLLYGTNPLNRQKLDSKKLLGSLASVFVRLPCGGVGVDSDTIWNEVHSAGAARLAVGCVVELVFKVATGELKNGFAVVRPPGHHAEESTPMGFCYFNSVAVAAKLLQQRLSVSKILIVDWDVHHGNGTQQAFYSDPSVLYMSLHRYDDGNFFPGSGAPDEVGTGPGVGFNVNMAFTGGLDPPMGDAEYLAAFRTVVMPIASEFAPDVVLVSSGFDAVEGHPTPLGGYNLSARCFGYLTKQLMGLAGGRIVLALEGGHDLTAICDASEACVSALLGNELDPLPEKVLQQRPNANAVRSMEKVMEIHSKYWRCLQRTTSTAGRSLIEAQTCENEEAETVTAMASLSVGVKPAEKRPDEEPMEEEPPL

[2] = target: T1, NAD-dependent protein deacetylase sirtuin-1 (Homo sapiens) (UniProt Q96EB6); assay: Inhibition of His-tagged human recombinant SIRT1 expressed in Escherichia coli at 20 uM using Cbz-Lys(Ac)-AMC as substrate by fluorescence assay
T1 sequence (whole entry): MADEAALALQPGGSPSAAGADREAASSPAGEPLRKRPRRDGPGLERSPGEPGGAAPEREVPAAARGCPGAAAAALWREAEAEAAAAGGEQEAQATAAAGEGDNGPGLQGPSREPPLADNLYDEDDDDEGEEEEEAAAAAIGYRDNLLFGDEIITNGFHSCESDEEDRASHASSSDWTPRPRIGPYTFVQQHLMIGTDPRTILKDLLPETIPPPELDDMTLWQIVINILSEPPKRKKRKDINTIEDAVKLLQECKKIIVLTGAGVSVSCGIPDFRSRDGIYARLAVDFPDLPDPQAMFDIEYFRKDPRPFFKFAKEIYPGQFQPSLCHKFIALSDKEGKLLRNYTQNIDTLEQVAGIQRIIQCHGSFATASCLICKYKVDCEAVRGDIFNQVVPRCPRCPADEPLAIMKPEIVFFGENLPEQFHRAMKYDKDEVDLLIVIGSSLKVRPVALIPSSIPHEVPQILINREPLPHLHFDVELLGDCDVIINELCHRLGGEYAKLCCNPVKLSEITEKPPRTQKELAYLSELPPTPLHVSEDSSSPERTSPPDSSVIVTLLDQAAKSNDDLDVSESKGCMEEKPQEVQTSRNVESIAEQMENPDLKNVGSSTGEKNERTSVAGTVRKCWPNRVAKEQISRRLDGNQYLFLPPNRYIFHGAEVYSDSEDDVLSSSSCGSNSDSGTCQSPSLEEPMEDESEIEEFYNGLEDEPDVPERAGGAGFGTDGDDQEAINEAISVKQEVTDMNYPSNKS
How it was run: (§1)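 Fluorescence deacetylase assay with in-house Cbz-Lys(Ac)-AMC substrate. Values are means of three experiments on racemic material. Single-point lines were tested at 20 µM, and less than 20% inhibition was scored as no inhibition.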

Histone deacetylase 2 = Histone deacetylase 2 (Homo sapiens, UniProt Q92769); assay: Inhibition of HDAC2 (unknown origin)
Chain of Histone deacetylase 2 (Q92769 whole entry): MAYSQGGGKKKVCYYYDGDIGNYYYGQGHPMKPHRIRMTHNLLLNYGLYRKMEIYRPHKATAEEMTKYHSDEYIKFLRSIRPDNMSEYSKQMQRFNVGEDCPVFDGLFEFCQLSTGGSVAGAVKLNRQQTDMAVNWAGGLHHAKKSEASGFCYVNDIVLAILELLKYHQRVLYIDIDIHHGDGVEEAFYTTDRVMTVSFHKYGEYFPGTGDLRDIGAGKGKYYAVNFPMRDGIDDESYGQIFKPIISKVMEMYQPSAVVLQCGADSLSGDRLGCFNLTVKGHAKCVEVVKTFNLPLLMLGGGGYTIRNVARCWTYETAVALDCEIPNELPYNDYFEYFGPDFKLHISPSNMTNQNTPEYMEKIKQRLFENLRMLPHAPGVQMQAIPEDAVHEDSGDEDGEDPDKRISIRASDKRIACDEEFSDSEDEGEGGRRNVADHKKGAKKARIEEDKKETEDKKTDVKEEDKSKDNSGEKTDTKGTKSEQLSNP

[3] = target: T2, NAD-dependent protein deacetylase sirtuin-2 (Homo sapiens) (UniProt Q8IXJ6); assay: Inhibition of His-tagged human recombinant SIRT2 expressed in Escherichia coli at 20 uM using Cbz-Lys(Ac)-AMC as substrate by fluorescence assay; how it was run: as §1
T2 sequence (whole entry): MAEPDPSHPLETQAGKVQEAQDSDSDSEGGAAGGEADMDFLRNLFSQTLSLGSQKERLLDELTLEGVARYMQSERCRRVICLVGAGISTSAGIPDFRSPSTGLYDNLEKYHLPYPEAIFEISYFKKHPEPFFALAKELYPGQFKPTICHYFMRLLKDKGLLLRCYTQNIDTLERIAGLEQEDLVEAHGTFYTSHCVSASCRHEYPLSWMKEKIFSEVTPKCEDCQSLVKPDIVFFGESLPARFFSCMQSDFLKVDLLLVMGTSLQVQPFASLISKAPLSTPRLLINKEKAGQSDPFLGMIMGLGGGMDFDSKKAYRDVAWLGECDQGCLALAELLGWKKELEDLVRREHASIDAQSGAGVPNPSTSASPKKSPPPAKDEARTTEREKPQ

[4] = target: T3, Protein deacetylase HDAC6 (Homo sapiens) (UniProt Q9UBN7); assay: Inhibition of HDAC6 (unknown origin)
T3 sequence (whole entry): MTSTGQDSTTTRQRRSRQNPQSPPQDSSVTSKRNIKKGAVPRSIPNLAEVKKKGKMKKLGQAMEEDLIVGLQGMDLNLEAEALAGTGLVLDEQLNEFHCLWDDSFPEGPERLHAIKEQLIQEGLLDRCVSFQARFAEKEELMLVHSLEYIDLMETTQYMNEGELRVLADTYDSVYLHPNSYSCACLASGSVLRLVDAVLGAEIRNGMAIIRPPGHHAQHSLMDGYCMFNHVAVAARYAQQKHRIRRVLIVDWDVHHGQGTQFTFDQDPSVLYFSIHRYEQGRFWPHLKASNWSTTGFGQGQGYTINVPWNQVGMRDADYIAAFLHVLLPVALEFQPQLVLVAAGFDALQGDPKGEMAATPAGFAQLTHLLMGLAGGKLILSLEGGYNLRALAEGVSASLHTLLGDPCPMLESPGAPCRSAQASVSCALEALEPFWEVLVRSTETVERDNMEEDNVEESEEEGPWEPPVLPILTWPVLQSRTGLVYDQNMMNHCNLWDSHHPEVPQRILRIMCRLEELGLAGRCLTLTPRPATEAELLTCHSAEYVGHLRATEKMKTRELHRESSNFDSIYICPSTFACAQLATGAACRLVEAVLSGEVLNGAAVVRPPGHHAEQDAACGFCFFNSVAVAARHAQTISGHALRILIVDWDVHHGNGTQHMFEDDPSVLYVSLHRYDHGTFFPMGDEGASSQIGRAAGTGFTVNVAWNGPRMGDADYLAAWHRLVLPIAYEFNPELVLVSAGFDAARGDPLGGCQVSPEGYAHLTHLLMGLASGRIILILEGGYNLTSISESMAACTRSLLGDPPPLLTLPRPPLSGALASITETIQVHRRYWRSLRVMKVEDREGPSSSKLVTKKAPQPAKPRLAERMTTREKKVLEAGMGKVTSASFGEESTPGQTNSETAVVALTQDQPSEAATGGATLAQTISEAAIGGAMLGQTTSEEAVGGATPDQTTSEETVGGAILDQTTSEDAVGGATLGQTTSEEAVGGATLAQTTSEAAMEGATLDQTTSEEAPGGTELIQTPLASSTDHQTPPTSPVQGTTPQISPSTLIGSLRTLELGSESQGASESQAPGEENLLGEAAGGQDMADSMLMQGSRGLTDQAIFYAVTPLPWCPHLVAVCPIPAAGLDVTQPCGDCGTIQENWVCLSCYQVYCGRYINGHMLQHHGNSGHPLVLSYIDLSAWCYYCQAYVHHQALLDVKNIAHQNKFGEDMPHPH

[5] = target: Histone deacetylase 5 (Homo sapiens) (UniProt Q9UQL6); assay: Inhibition of HDAC5 (unknown origin)
Chain of Histone deacetylase 5 (Homo sapiens) (Q9UQL6 whole entry): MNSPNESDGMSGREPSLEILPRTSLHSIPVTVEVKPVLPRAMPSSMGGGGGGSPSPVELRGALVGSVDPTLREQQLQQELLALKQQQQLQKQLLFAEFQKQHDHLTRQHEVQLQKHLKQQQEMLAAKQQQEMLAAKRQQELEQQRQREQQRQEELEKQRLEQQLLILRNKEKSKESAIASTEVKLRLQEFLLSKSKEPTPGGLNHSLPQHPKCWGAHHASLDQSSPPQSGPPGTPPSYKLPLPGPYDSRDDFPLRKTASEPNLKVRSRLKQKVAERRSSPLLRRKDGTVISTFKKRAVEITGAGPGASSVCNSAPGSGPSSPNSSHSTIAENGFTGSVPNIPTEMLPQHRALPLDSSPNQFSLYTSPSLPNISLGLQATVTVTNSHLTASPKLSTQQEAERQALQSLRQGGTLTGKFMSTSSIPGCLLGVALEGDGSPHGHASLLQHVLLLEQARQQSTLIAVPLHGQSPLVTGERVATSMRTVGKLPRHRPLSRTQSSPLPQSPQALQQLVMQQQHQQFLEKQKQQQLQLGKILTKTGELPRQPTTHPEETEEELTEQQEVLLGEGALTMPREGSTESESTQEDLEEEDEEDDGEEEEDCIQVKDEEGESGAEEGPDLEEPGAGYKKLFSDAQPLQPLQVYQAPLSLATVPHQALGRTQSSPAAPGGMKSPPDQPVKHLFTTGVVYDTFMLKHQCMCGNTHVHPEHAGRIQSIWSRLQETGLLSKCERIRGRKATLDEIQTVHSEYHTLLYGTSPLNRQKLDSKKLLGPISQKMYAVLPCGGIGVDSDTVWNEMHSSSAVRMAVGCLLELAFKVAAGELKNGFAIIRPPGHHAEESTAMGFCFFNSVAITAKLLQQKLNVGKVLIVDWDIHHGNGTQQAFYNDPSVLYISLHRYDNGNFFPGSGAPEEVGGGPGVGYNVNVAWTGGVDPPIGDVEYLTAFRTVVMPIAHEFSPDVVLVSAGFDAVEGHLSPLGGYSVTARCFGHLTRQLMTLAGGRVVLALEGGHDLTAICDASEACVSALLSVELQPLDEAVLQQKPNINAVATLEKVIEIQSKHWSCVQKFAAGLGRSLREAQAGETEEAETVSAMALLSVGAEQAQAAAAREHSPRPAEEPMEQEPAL

Chain of Histone deacetylase 1 (Q13547 whole entry): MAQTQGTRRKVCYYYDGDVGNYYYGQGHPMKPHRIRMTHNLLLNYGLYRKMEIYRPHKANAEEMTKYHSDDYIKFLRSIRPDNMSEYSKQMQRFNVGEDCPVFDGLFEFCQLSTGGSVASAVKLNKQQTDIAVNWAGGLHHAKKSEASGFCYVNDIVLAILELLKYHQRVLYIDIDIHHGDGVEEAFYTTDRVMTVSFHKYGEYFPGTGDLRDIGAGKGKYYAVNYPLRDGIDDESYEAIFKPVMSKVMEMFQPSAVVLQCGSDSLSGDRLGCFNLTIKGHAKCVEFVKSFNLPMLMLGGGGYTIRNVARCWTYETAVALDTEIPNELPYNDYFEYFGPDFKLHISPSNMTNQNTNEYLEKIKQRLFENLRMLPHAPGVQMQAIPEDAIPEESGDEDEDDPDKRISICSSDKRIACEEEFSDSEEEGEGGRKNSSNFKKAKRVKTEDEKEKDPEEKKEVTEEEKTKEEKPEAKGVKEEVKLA

inhibition (Histone deacetylase 1) | inhibition [1] | inhibition [2] | inhibition (Histone deacetylase 2) | inhibition [3] | inhibition [4] | inhibition [5] | Compound
inactive | inactive | 31% | inactive | 51% | inactive | inactive | Cn1c(-c2n[nH]c3c2CCCC3C(N)=O)cc2cc(Cl)ccc21 (racemic)
inactive | inactive | < 20% | inactive | < 20% | inactive | inactive | Cn1cc(-c2n[nH]c3c2CCCC3C(N)=O)c2ccccc21 (racemic)
inactive | inactive | 24% | inactive | < 20% | inactive | inactive | NC(=O)C1CCCc2c(-c3ccc(Cl)cc3Cl)n[nH]c21 (racemic)
inactive | inactive | 42% | inactive | < 20% | inactive | inactive | NC(=O)C1CCCc2c(-c3ccc(F)cc3)n[nH]c21 (racemic)
inactive | inactive | 27% | inactive | < 20% | inactive | inactive | NC(=O)C1CCCc2c(-c3cccc(Cl)c3)n[nH]c21 (racemic)
inactive | inactive | 44% | inactive | < 20% | inactive | inactive | NC(=O)C1CCCc2c(-c3ccccc3)n[nH]c21 (racemic)
inactive | inactive | < 20% | inactive | 11% | inactive | inactive | NC(=O)C1CCCc2c(-c3ccccc3Cl)n[nH]c21 (racemic)
inactive | inactive | 47% | inactive | < 20% | inactive | inactive | NC(=O)C1CCCc2c(-c3cccs3)n[nH]c21 (racemic)

More lines, now with the values behind:

Compound | inhibition (Histone deacetylase 1) | inhibition [1] | inhibition [2] | inhibition (Histone deacetylase 2) | inhibition [3] | inhibition [4] | inhibition [5]
CCOC(=O)C1CCCc2c(-c3ccc(Cl)c(F)c3)n[nH]c21 (racemic) | inactive | inactive | < 20% | inactive | < 20% | inactive | inactive
CNC(=O)C1CCCc2c(-c3ccc(Cl)cc3)n[nH]c21 (racemic) | inactive | inactive | < 20% | inactive | < 20% | inactive | inactive
COc1ccc(-c2n[nH]c3c2CCCC3C(N)=O)cc1 (racemic) | inactive | inactive | < 20% | inactive | < 20% | inactive | inactive
NC(=O)C1CCCc2c(-c3cc4cc(Br)ccc4s3)n[nH]c21 (racemic) | inactive | inactive | 38% | inactive | 33% | inactive | inactive
NC(=O)C1CCCc2c(-c3cc4ccccc4[nH]3)n[nH]c21 (racemic) | inactive | inactive | 46% | inactive | 43% | inactive | inactive
NC(=O)C1CCCc2c(-c3ccc(C(F)(F)F)cc3)n[nH]c21 (racemic) | inactive | inactive | < 20% | inactive | < 20% | inactive | inactive
